We go through 27 compounds from ChEMBL document CHEMBL2439991, “Restraining the flexibility of the central linker in terameprocol results in constrained analogs with improved growth inhibitory activity” (Bioorg Med Chem Lett, 2013).

The test system of one test is T47D. In words: Cytotoxicity against human T47D cells after 72 hrs by MTT assay. The class given is functional. The essentials: (§1)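 MTT redox read-out; absorbance taken at 0 h (T0) and after 72 h exposure, with untreated cells as control (C). GI50 solved from (T − T0)/(C − T0) = 50%, i.e. viability halved relative to untreated after correction for time-zero cell count.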
A general note: Tetrazolium dyes change colour on reduction, which living cells bring about.

Test [1] in a line: Cytotoxicity against human U87 cells after 72 hrs by MTT assay. The note with it: U-87 MG. The class given is functional, U-87MG ATCC. The gist of the method:
as §1

For the next test, the system named is T98G. In words: Cytotoxicity against human T98G cells after 72 hrs by MTT assay. The format is functional. The essentials:
as §1

The subject of a further test is BXPC-3. In words: Cytotoxicity against human BxPC3 cells after 72 hrs by MTT assay. The class given is functional. The note with it: BXPC-3, 72 h. The gist of the method: as §1
In the next test the test system is HeLa. In words: Cytotoxicity against human HeLa cells after 72 hrs by MTT assay. The class given is functional. The essentials:
as §1

For a further test, the system named is 786-0. As to the kind of experiment: Cytotoxicity against human 786-0 cells after 72 hrs by MTT assay. The class given is functional. The note with it: 786-0, 72 h. The gist of the method: as §1
Test [2] relates to NCI-H69. In words: Ratio of NDGA IC50 to compound IC50 for human H69 cells. The format is functional.
Test [3] has as its system NCI-H69. As to the kind of experiment: Cytotoxicity against human H69 cells. The format is functional, cell-based.

`COc1ccc(CCNS(=O)(=O)c2ccc(OC)c(OC)c2)cc1OC`: the GI50 (with T47D; in test [1]; with T98G; with BXPC-3; with HeLa; in the test with 786-0) was more than 100 µM in each case.
`COc1ccc(C(=O)N2CCc3cc(OC)c(OC)cc3C2)cc1OC`: the GI50 (in general, the concentration at which growth is held to half of that of the control) with T47D came out at 11.9 µM; in test [1], 20.6 µM; with T98G, 10.1 µM; with BXPC-3, 13.6 µM; in the test on HeLa, 8.23 µM; in the test on 786-0, 24.1 µM.
Take `COc1ccc(CNC(=O)NCc2ccc(OC)c(OC)c2)cc1OC`: the GI50 (in the test on T47D; in test [1]; in the test on T98G; in the test with BXPC-3; in the test with HeLa; in the test with 786-0) was more than 100 µM in each case.
For the compound `COc1ccc(C2NCCc3cc(OC)c(OC)cc32)cc1OC` (stereo not drawn), the 50% growth inhibitory concentration (GI50) with T47D was more than 100 µM; in test [1], more than 100 µM; in the test with T98G, more than 100 µM; in the test with BXPC-3, more than 100 µM; in the test with HeLa, 57.6 µM; with 786-0, more than 100 µM.
In the case of `COc1ccc(NS(=O)(=O)c2ccc(OC)c(OC)c2)cc1OC`, the GI50 (in the test on T47D; in test [1]; in the test on T98G; in the test on BXPC-3; in the test with HeLa; with 786-0) was more than 100 µM each time.
For `COc1ccc(C2=NCCc3cc(OC)c(OC)cc32)cc1OC`, the GI50 was more than 100 µM in the test with T47D; more than 100 µM in test [1]; more than 100 µM with T98G; more than 100 µM in the test with BXPC-3; 79.3 µM in the test with HeLa; more than 100 µM with 786-0.
As for `COc1ccc(NC(=O)c2ccc(OC)c(OC)c2)cc1OC`, the GI50 (with T47D; in test [1]; in the test on T98G; with BXPC-3; in the test on HeLa; in the test on 786-0) was more than 100 µM in each case.
Regarding `COc1ccc(CCNC(=O)c2ccc(OC)c(OC)c2)cc1OC`, the GI50 (with T47D; in test [1]; in the test on T98G; in the test on BXPC-3; in the test on HeLa; in the test on 786-0) was more than 100 µM in each case.
As for `COc1ccc(CCNC(=O)Cc2ccc(OC)c(OC)c2)cc1OC`, the GI50 (in the test with T47D; in test [1]; in the test with T98G; in the test on BXPC-3; with HeLa; in the test with 786-0) was more than 100 µM throughout.
Turning to `COc1ccc(CNS(=O)(=O)c2ccc(OC)c(OC)c2)cc1OC`, the GI50 (with T47D; in test [1]; in the test with T98G; in the test with BXPC-3; with HeLa; with 786-0) was more than 100 µM in each case.
For the compound `COc1ccc(CC(=O)N2CCc3cc(OC)c(OC)cc3C2)cc1OC`, the GI50 (in the test on T47D; in test [1]; in the test on T98G; in the test on BXPC-3; in the test with HeLa; with 786-0) was more than 100 µM in each case.
Consider `COc1ccc(S(=O)(=O)N2CCc3cc(OC)c(OC)cc3C2)cc1OC`, for which the GI50 (with T47D; in test [1]; in the test on T98G; in the test on BXPC-3; with HeLa; with 786-0) was more than 50 µM throughout.
As for `COc1ccc(CN2CCc3cc(OC)c(OC)cc3C2)cc1OC`, the GI50 is 45.4 µM in the test with T47D; more than 100 µM in test [1]; more than 100 µM with T98G; more than 100 µM in the test with BXPC-3; 55.9 µM in the test with HeLa; more than 100 µM in the test on 786-0.
For the compound `COc1ccc(C(=O)C2=NCCc3cc(OC)c(OC)cc32)cc1OC`, the GI50 is 16.1 µM in the test with T47D; more than 100 µM in test [1]; more than 100 µM in the test on T98G; 26.3 µM in the test on BXPC-3; 16.9 µM with HeLa; more than 100 µM with 786-0.
As to `COc1ccc(/C=C/C(=O)NCc2ccc(OC)c(OC)c2)cc1OC`, the GI50 was more than 100 µM with T47D; 57.1 µM in test [1]; 70.3 µM in the test with T98G; more than 75 µM with BXPC-3; more than 75 µM in the test with HeLa; 68.4 µM with 786-0.
As for `COc1ccc(CNC(=O)c2ccc(OC)c(OC)c2)cc1OC`, the GI50 (in the test on T47D; in test [1]; in the test with T98G; in the test with BXPC-3; with HeLa; in the test with 786-0) was more than 100 µM in each case.
As to `COc1ccc(CC(=O)Nc2ccc(OC)c(OC)c2)cc1OC`, the GI50 (in the test on T47D; in test [1]; with T98G; in the test on BXPC-3; in the test with HeLa; with 786-0) was more than 100 µM in each case.
As to `COc1ccc(CNC(=O)Cc2ccc(OC)c(OC)c2)cc1OC`, the GI50 (in the test with T47D; in test [1]; with T98G; in the test on BXPC-3; in the test with HeLa; in the test with 786-0) was more than 100 µM each time.
Consider `COc1ccc(NC(=O)Nc2ccc(OC)c(OC)c2)cc1OC`, for which the GI50 (with T47D; in test [1]; with T98G; with BXPC-3; in the test with HeLa; with 786-0) was more than 50 µM throughout.
Consider `COc1ccc(CNC(=O)Nc2ccc(OC)c(OC)c2)cc1OC`, for which the GI50 (in the test with T47D; in test [1]; in the test with T98G; in the test with BXPC-3; in the test on HeLa; in the test on 786-0) was more than 100 µM throughout.
With `COc1ccc(/C=C/C=C/c2ccc(OC)c(OC)c2)cc1OC`, the GI50 is more than 100 µM in the test on T47D; more than 100 µM in test [1]; more than 100 µM in the test with T98G; 3.41 µM with BXPC-3; more than 100 µM in the test on HeLa; 2.67 µM in the test on 786-0.
As to `COc1ccc(/C=C/C(=O)Nc2ccc(OC)c(OC)c2)cc1OC`, the GI50 (with T47D; in test [1]; in the test on T98G; in the test with BXPC-3; in the test on HeLa; with 786-0) was more than 50 µM each time.
Regarding `Oc1ccc(CCCCc2ccc(O)c(O)c2)cc1O`, in the test with NCI-H69 [2], the “Ratio IC50” value is reported as 10. For the same compound, in the test on NCI-H69 [3], 0.3 µM corresponded to half-maximal inhibition (IC50).
As to `COc1ccc(/C=C2/CCc3cc(OC)c(OC)cc32)cc1OC` (mixture of isomers), the GI50 in the test with T47D is 4.24 µM; in test [1] it was more than 25 µM; in the test on T98G, more than 25 µM; in the test with BXPC-3, 8.1 µM; in the test on HeLa, more than 25 µM; in the test with 786-0, 5.5 µM.
For the compound `COc1ccc([C@H]2O[C@H](c3ccc(OC)c(OC)c3)[C@@H](C)[C@H]2C)cc1OC` [GANSCHISANDRINE], the GI50 in the test with T47D is 4.4 µM; in test [1], more than 75 µM; in the test on T98G, 58.3 µM; in the test on BXPC-3, 17.2 µM; in the test with HeLa, more than 75 µM; in the test with 786-0 it was more than 75 µM.
For the compound `CC(Cc1ccc(O)c(O)c1)C(C)Cc1ccc(O)c(O)c1` (stereo not drawn) [NORDIHYDROGUAIARETIC ACID], 4.4 µM corresponded to half-maximal inhibition with NCI-H69 [3] (IC50).
In the case of `COc1ccc(C[C@@H](C)[C@@H](C)Cc2ccc(OC)c(OC)c2)cc1OC` [TERAMEPROCOL], the GI50 was 5.36 µM in the test with T47D; more than 50 µM in test [1]; more than 50 µM with T98G; 17.1 µM with BXPC-3; more than 50 µM in the test on HeLa; 4.54 µM in the test with 786-0.
